What was measured:
[1] = system: Mus musculus; test: Survival rate of the nonspecific resistance against Pseudomonas aeruginosa infection after intraperitoneal administration in ten mice; format: functional; design: unit: surviving mice (of 10)
In short: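 Compound (12.5 mg/kg, single dose) given ip to myelosuppressed mice on day -1, then iv infection with P. aeruginosa (Δ12) on day 0 at an LD35 inoculum; 10 mice per group; survival counted after 4-day observation; LPS (S. abortus equi) ip control group.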

[2] = Compound was evaluated for lethal dose after intravenous administration; format: toxicity, organism-based; conditions: mouse, in vivo
In short: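 Mice (C57BL/6, groups of six) given serial dilutions of compound iv via tail vein in pyrogen-free saline, with galactosamine 400 mg/kg ip given at the same time to sensitize to endotoxin; lethal toxicity recorded as LD50.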

[3] = system: Pseudomonas aeruginosa; test: Compound was evaluated for effective dose required for the nonspecific resistance against Pseudomonas aeruginosa after intraperitoneal administration; format: functional; conditions: ip
In short: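 Myelosuppressed mice got the compound ip on day -1 and were infected iv with P. aeruginosa (Δ12) on day 0 at an LD35 inoculum. Survival was scored over 4 days. ED50 was calculated by Probit analysis with confidence limits. Disaccharides were tested as lysine salts.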

| SMILES | Survival rate [1] | LD50 [2] [mg/kg] | ED50 [3] [mg/kg] |
| --- | --- | --- | --- |
| CCCCCCCCCCC[C@@H](O)CC(=O)N[C@H]1C(CC(=O)O)OC(CO)C(O)C1OC(=O)C[C@H](O)CCCCCCCCCCC (stereo not given in full) | 4 | – | – |
| CCCCCCCCCCC[C@@H](O)CC(=O)NC1C(OP(=O)(O)O)OC(CO)C(OC(=O)C[C@H](O)CCCCCCCCCCC)C1OC(=O)C[C@H](O)CCCCCCCCCCC (stereo not given in full) | 10 | 0.8 | 1.1 |
| CCCCCCCCCCC[C@@H](O)CC(=O)N[C@H]1C(CC(=O)O)OC(CO)C(O)C1O (stereo not given in full) | 0 | – | – |
| CCCCCCCCCCC[C@@H](O)CC(=O)NC1C(OCC2OC(CC(=O)O)C(NC(C)=O)C(OC(=O)C[C@H](O)CCCCCCCCCCC)C2O)OC(CO)C(O)C1OC(=O)C[C@H](O)CCCCCCCCCCC (stereo not given in full) | 7 | – | – |
| CCCCCCCCCCCCCC(=O)O[C@H](CCCCCCCCCCC)CC(=O)O[C@H]1[C@H](O)[C@H](CO)O[C@@H](CC(=O)O)[C@@H]1NC(=O)C[C@H](O)CCCCCCCCCCC | 2 | – | – |
| CCCCCCCCCCC[C@@H](O)CC(=O)OC1C(O)C(CO)OC(CC(=O)O)[C@@H]1NC(C)=O (stereo not given in full) | 1 | – | – |
| CCCCCCCCCCC[C@@H](O)CC(=O)NC1C(CC(=O)O)OC(COC2OC(CO)C(O)C(OC(=O)C[C@H](O)CCCCCCCCCCC)C2NC(=O)C[C@H](O)CCCCCCCCCCC)C(O)C1OC(=O)C[C@H](O)CCCCCCCCCCC (stereo not given in full) | 10 | ~5.2 | 1.5 |
| CCCCCCCCCCC[C@@H](O)CC(=O)NC1C(OP(=O)(O)O)OC(CO)C(O)C1OC(=O)C[C@H](O)CCCCCCCCCCC (stereo not given in full) | 0 | – | – |
| CCCCCCCCCCC[C@@H](O)CC(=O)NC1C(OCC2OC(OP(=O)(O)O)C(NC(=O)C[C@H](O)CCCCCCCCCCC)C(OC(=O)C[C@H](O)CCCCCCCCCCC)C2O)OC(CO)C(O)C1OC(=O)C[C@H](O)CCCCCCCCCCC (stereo not given in full) | 8 | 3.5 | 3.4 |
| CCCCCCCCCCC[C@@H](O)CC(=O)NC1C(CC(=O)O)OC(CO)C(OC(=O)C[C@H](O)CCCCCCCCCCC)C1OC(=O)C[C@H](O)CCCCCCCCCCC (stereo not given in full) | 10 | 1 | 1.1 |
| CCCCCCCCCCCCCC(=O)O[C@H](CCCCCCCCCCC)CC(=O)OC1C(O)C(CO)OC(OP(=O)(O)O)C1NC(=O)C[C@H](O)CCCCCCCCCCC (stereo not given in full) | 9 | 0.3 | 1.7 |
| CCCCCCCCCCCCCC(=O)O[C@H](CCCCCCCCCCC)CC(=O)O[C@H]1[C@H](O)[C@H](CO)O[C@H](CC(=O)O)[C@@H]1NC(=O)C[C@H](O)CCCCCCCCCCC (stereo in doubt; 17b) | 9 | 0.2 | 1.8 |
| CCCCCCCCCCCCCC(=O)O[C@H](CCCCCCCCCCC)CC(=O)O[C@H]1[C@H](O)[C@H](CO)O[C@H](CC(=O)O)[C@@H]1NC(=O)C[C@H](O)CCCCCCCCCCC (stereo in doubt; 13a) | 4 | – | – |

Reference: ChEMBL document CHEMBL1125201, “C-glycosidic analogues of lipid A and lipid X: synthesis and biological activities” (J Med Chem, 1991)
